In ChEMBL document CHEMBL4619820, “Development of Novel AKR1C3 Inhibitors as New Potential Treatment for Castration-Resistant Prostate Cancer” (J Med Chem, 2020):
Active and inactive are the calls of the source.

Legend:
Type in all cases: functional, cell-based
CWR22R [1] = test: Inhibition of pregnenolone-induced cell proliferation of human 22Rv1 cells at 10 uM pre-incubated for 2 hrs before pregnenolone stimulation for 72 hrs by alamar blue assay
Procedure, shortened: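 22Rv1 cells (AKR1C3- and AR-expressing) pretreated 2 h with agents, then cultured 72 h with 20 nM pregnenolone; viable cell number given as percent of pregnenolone-free control.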

CWR22R [2] = test: Inhibition of AR mRNA expression in human 22Rv1 cells at 10 uM pre-incubated for 2 hrs before pregnenolone stimulation for 24 hrs by RT-qPCR analysis
Procedure, shortened: (§1)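 22Rv1 cells pretreated 2 h with test agents, then stimulated 24 h with 20 nM pregnenolone; AR, TMPRSS2 and PSA mRNA measured by RT-qPCR, given as ratio to pregnenolone-free control.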

CWR22R [3] = test: Inhibition of TMPRSS2 mRNA expression in human 22Rv1 cells at 10 uM pre-incubated for 2 hrs before pregnenolone stimulation for 24 hrs by RT-qPCR analysis; procedure, shortened: as §1
CWR22R [4] = test: Inhibition of PSA mRNA expression in human 22Rv1 cells at 10 uM pre-incubated for 2 hrs before pregnenolone stimulation for 24 hrs by RT-qPCR analysis; procedure, shortened: as §1
CWR22R [5] = test: Induction of cell death in human 22Rv1 cells 50 uM pre-incubated for 2 hrs before addition of pregnenolone for 24 hrs
CWR22R [6] = test: Induction of apoptosis in human 22Rv1 cells assessed as increase in cleaved caspase-3 level at 50 uM pre-incubated for 2 hrs before addition of pregnenolone for 24 hrs by Western blot analysis
Procedure, shortened: (§2)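 Apoptotic markers in 22Rv1: 2 h pretreatment with or without 10 μM inhibitor and/or 50 μM enzalutamide, then 24 h 20 nM pregnenolone; Bax/Bcl-2 ratio as percent of control; cleaved caspase-3 also by immunofluorescence with DAPI.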

CWR22R [7] = test: Induction of apoptosis in human 22Rv1 cells assessed as effect on Bax protein expression level at 50 uM pre-incubated for 2 hrs before addition of pregnenolone for 24 hrs by Western blot analysis; procedure, shortened: as §2
CWR22R [8] = test: Induction of apoptosis in human 22Rv1 cells assessed as effect on cleaved PARP protein expression level at 50 uM pre-incubated for 2 hrs before addition of pregnenolone for 24 hrs by Western blot analysis; procedure, shortened: as §2
CWR22R [9] = test: Induction of apoptosis in human 22Rv1 cells assessed as effect on cleaved caspase-3 protein expression level at 50 uM pre-incubated for 2 hrs before addition of pregnenolone for 24 hrs by Western blot analysis; procedure, shortened: as §2
CWR22R [10] = test: Induction of ROS generation in human 22Rv1 cells at 50 uM by DCFH-DA dye based flow cytometric analysis
Procedure, shortened: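 22Rv1 cells exposed 3 h to 10 μM inhibitor and/or abiraterone, or 50 μM enzalutamide; intracellular ROS by flow cytometry as DCF-positive cells, percent of vehicle control.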

CNC(=O)c1ccc(N2C(=S)N(c3ccc(C#N)c(C(F)(F)F)c3)C(=O)C2(C)C)cc1F
active: inhibition (CWR22R [1]) | inhibition (CWR22R [2]) | inhibition (CWR22R [3]) | inhibition (CWR22R [4]) | Activity (CWR22R [5]) | Activity (CWR22R [6]) | Activity (CWR22R [7]) | Activity (CWR22R [8]) | Activity (CWR22R [9]) | Activity (CWR22R [10])
